Results from ChEMBL document CHEMBL1926544, “Tyrosine-based 1-(S)-[3-hydroxy-2-(phosphonomethoxy)propyl]cytosine and -adenine ((S)-HPMPC and (S)-HPMPA) prodrugs: synthesis, stability, antiviral activity, and in vivo transport studies” (J Med Chem, 2011).

Columns and labels:
[1] = Half life in phosphate buffer at pH 6.5 at 37 degC by LC/MS analysis; type: physicochemical
[2] = Half life in Sprague-Dawley rat intestinal homogenate at pH 6.5 by LC/MS analysis; type: ADME, tissue-based, Intestine
Outline: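 Compound stock (1 mg/ml, 400 µL) mixed with 260 µL buffer and 140 µL homogenate, 37 °C. Samples taken over time, quenched with methanol, centrifuged, supernatant analysed by LC-MS (C18, acetonitrile gradient in ammonium acetate pH 5.5). Run separately for each phosphorus diastereomer.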

[3] = Half life in phosphate buffer at pH 7.4 at 37 degC assessed as half life by LC/MS analysis; type: physicochemical
Human alphaherpesvirus 1 = assay: Antiviral activity against HSV1 KOS infected in HFF cells incubated for 3 days by plaque reduction assay; type: functional, organism-based
Outline: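 HFF monolayer plaque reduction, about 100 plaques per well. Drug overlay (100 µM down to 0.03 µM), about 3 days incubation, crystal violet staining, macroscopic plaques counted. IC50 from regression of % plaque reduction relative to no-drug wells. Duplicate; acyclovir run as positive control.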

HFF = assay: Cytotoxicity against HFF cells after 48 hrs by visual cytotoxicity observation assay; type: cell-based, Homo sapiens
KB = assay: Cytotoxicity against human KB cells after 48 hrs by crystal violet staining based spectrophotometric analysis; type: cell-based
Outline: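 KB cells at 5000 per well, left overnight at 37 °C. Compound added at eight concentrations in triplicate, 48 h at 37 °C in CO2 (two population doublings). Cells ethanol-fixed and crystal violet stained; dye eluted with acidified ethanol, read at 570 nm. IC50 by regression of % inhibition against log concentration.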

[4] = Antiviral activity against Cowpox virus Brighton infected in HFF cells incubated for 3 days by plaque reduction assay; type: functional, cell-based, Cowpox virus (Brighton Red)
Human betaherpesvirus 5 = assay: Antiviral activity against HCMV Towne infected in HFF cells incubated for 10 days by plaque reduction assay; type: functional, organism-based
Outline: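 Towne strain (plaque-purified P0) on HFF cells, about 100 plaques per well. Drug overlay (100 µM down to 0.03 µM), about 10 days incubation, crystal violet staining, microscopic plaques counted. IC50 from regression of % plaque reduction versus no-drug wells. Duplicate; ganciclovir as positive control.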

Vaccinia virus = assay: Antiviral activity against Vaccinia virus Copenhagen infected in HFF cells incubated for 3 days by plaque reduction assay; type: functional, organism-based, Orthopoxvirus vaccinia
Plasma [5] = assay: Drug level in CFW Swiss-Webster mouse plasma assessed as (S)-cHPMPA levels dosed at 10 mg equivalent of (S)-9-[3-hydroxy-2-(phosphonomethoxy)propyl]adenine/kg, po by LC-MS analysis; type: ADME, organism-based; conditions: in vivo
Outline: (§1)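 CFW Swiss-Webster mice, 4 weeks old, 25 g, fasted 18 h with water. Prodrug given by gavage in water at 10 mg eq (of HPMPA)/kg. Plasma by cardiac puncture at 1, 2, 3, 4 and 8 h, 5 mice per time point, one sample per mouse. Solid-phase extraction, then LC-MS (ESI positive) against internal-standard calibration curves.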

Plasma [6] = assay: Drug level in CFW Swiss-Webster mouse plasma dosed at 10 mg equivalent of (S)-9-[3-hydroxy-2-(phosphonomethoxy)propyl]adenine/kg, po by LC-MS analysis; type: ADME, organism-based; conditions: in vivo; outline: as §1
[7] = Human alphaherpesvirus 1, KOS, HFF, 72 h
[8] = Human betaherpesvirus 5, Towne, HFF, 240 h
[9] = Orthopoxvirus vaccinia, Copenhagen, HFF, 72 h

COC(=O)[C@H](Cc1ccc(O[P@@]2(=O)CO[C@@H](Cn3cnc4c(N)ncnc43)CO2)cc1)NC(=O)[C@@H](N)C(C)C
half-life [1]: 5.77 h | half-life [2]: < 0.5 h | half-life [3]: 1.1 h

Nc1nc2c(ncn2COCCO)c(=O)[nH]1 [ACYCLOVIR]
IC50 (Human alphaherpesvirus 1; [7]): 0.6 µM

CC(C)(C)NC(=O)[C@H](N)Cc1ccc(OP2(=O)CO[C@@H](Cn3ccc(N)nc3=O)CO2)cc1 (mixture of isomers)
IC50 (HFF; Homo sapiens, HFF, 48 h): > 100 µM | IC50 (KB): > 100 µM | IC50 ([4]; Cowpox virus, HFF, 72 h): 20 µM | IC50 (Human alphaherpesvirus 1; [7]): 1.5 µM | IC50 (Human betaherpesvirus 5; [8]): < 0.1 µM | IC50 (Vaccinia virus; [9]): 10 µM

COC(=O)[C@@H](N)Cc1ccc(O[P@@]2(=O)CO[C@@H](Cn3cnc4c(N)ncnc43)CO2)cc1
half-life [1]: 5.5 h | half-life [2]: < 0.5 h

COC(=O)[C@@H](N)Cc1ccc(O[P@]2(=O)CO[C@@H](Cn3cnc4c(N)ncnc43)CO2)cc1
half-life [1]: 0.917 h | half-life [2]: < 0.5 h

CC(C)OC(=O)[C@@H](N)Cc1ccc(OP2(=O)CO[C@@H](Cn3ccc(N)nc3=O)CO2)cc1 (mixture of isomers; form 1)
IC50 (HFF; Homo sapiens, HFF, 48 h): > 100 µM | IC50 (KB): > 100 µM | IC50 ([4]; hff): 40 µM | IC50 (Human alphaherpesvirus 1; hff): 20 µM | IC50 (Human betaherpesvirus 5; [8]): 0.12 µM | IC50 (Vaccinia virus; hff): 30 µM

Nc1nc2c(ncn2COC(CO)CO)c(=O)[nH]1 [GANCICLOVIR]
IC50 (HFF; Homo sapiens, HFF, 48 h): > 100 µM | IC50 (Human betaherpesvirus 5; [8]): 0.14 µM

CC(C)CNC(=O)[C@@H](N)Cc1ccc(OP2(=O)CO[C@@H](Cn3cnc4c(N)ncnc43)CO2)cc1.Cl (mixture of isomers; form 2)
Drug uptake (Plasma [5]): 80% | IC50 (HFF; hff): 100 µM | IC50 ([4]; hff): 2 µM | IC50 (Human alphaherpesvirus 1; hff): 35 µM | Drug uptake (Plasma [6]): 20% | IC50 (Human betaherpesvirus 5; hff): 1.3 µM | IC50 (Vaccinia virus; hff): 1.5 µM

Nc1ccn(C[C@@H](CO)OCP(=O)(O)O)c(=O)n1 [CIDOFOVIR]
IC50 (HFF; Homo sapiens, HFF, 48 h): 100 µM | IC50 (KB): > 100 µM | IC50 ([4]; Cowpox virus, HFF, 72 h): 30 µM | IC50 (Human betaherpesvirus 5; [8]): 0.28 µM

COC(=O)[C@@H](N)Cc1ccc(OP2(=O)CO[C@@H](Cn3cnc4c(N)ncnc43)CO2)cc1 (mixture of isomers; form 2)
IC50 ([4]; hff): 3.5 µM | IC50 (Human alphaherpesvirus 1; hff): 35 µM

Nc1ncnc2c1ncn2C[C@@H](CO)OCP(=O)(O)O
IC50 (HFF; Homo sapiens, HFF, 48 h): 100 µM | IC50 (KB): > 100 µM | IC50 ([4]; Cowpox virus, HFF, 72 h): 4 µM | IC50 (Human alphaherpesvirus 1; [7]): 35 µM | IC50 (Human betaherpesvirus 5; [8]): 0.41 µM | IC50 (Vaccinia virus; [9]): 2 µM

CC(C)OC(=O)[C@@H](N)Cc1ccc(O[P@@]2(=O)CO[C@@H](Cn3ccc(N)nc3=O)CO2)cc1
half-life [1]: 12.8 h | half-life [2]: < 0.5 h | half-life [3]: 3.98 h

COC(=O)[C@@H](N)Cc1ccc(O[P@@]2(=O)CO[C@@H](Cn3ccc(N)nc3=O)CO2)cc1
half-life [1]: 4.27 h | half-life [2]: < 0.5 h | half-life [3]: 2.02 h

COC(=O)[C@@H](N)Cc1ccc(OP2(=O)CO[C@@H](Cn3cnc4c(N)ncnc43)CO2)cc1 (mixture of isomers; form 1)
IC50 (HFF; Homo sapiens, HFF, 48 h): > 100 µM | IC50 (KB): > 100 µM | IC50 ([4]; Cowpox virus, HFF, 72 h): 7 µM | IC50 (Human alphaherpesvirus 1; [7]): 25 µM | IC50 (Human betaherpesvirus 5; [8]): 0.45 µM | IC50 (Vaccinia virus; [9]): 3 µM

CC(C)(C)NC(=O)[C@H](N)Cc1ccc(O[P@@]2(=O)CO[C@@H](Cn3ccc(N)nc3=O)CO2)cc1
half-life [1]: 28.9 h | half-life [2]: 28.9 h | half-life [3]: 10.5 h

CC(C)CNC(=O)[C@@H](N)Cc1ccc(OP2(=O)CO[C@@H](Cn3cnc4c(N)ncnc43)CO2)cc1 (mixture of isomers; form 3)
IC50 ([4]; hff): 2.5 µM | IC50 (Human betaherpesvirus 5; hff): 0.55 µM | IC50 (Vaccinia virus; hff): 1 µM

CC(C)CNC(=O)[C@@H](N)Cc1ccc(OP(=O)(O)CO[C@H](CO)Cn2cnc3c(N)ncnc32)cc1
IC50 (HFF; Homo sapiens, HFF, 48 h): 100 µM | IC50 (KB): > 100 µM | IC50 ([4]; Cowpox virus, HFF, 72 h): 3 µM | IC50 (Human alphaherpesvirus 1; [7]): 45 µM | IC50 (Human betaherpesvirus 5; [8]): 0.29 µM | IC50 (Vaccinia virus; [9]): 0.5 µM

Nc1ccn(C[C@H]2COP(=O)(O)CO2)c(=O)n1 [CYCLIC CIDOFOVIR]
IC50 (HFF; Homo sapiens, HFF, 48 h): > 100 µM | IC50 (KB): > 100 µM | IC50 ([4]; Cowpox virus, HFF, 72 h): 30 µM | IC50 (Human alphaherpesvirus 1; [7]): 50 µM

CC(C)CNC(=O)[C@@H](N)Cc1ccc(O[P@@]2(=O)CO[C@@H](Cn3cnc4c(N)ncnc43)CO2)cc1
half-life [1]: 12.8 h | half-life [2]: 12.8 h | half-life [3]: 3.85 h

CC(C)CNC(=O)[C@@H](N)Cc1ccc(OP2(=O)CO[C@@H](Cn3cnc4c(N)ncnc43)CO2)cc1 (mixture of isomers; form 1)
IC50 (HFF; Homo sapiens, HFF, 48 h): > 100 µM | IC50 (KB): > 100 µM | IC50 ([4]; hff): 7 µM | IC50 (Human alphaherpesvirus 1; [7]): 50 µM | IC50 (Human betaherpesvirus 5; hff): 0.3 µM | IC50 (Vaccinia virus; hff): 4.5 µM

CC(C)OC(=O)[C@@H](N)Cc1ccc(O[P@]2(=O)CO[C@@H](Cn3ccc(N)nc3=O)CO2)cc1
half-life [1]: 2.02 h | half-life [2]: < 0.5 h | half-life [3]: 0.367 h

COC(=O)[C@H](Cc1ccc(OP2(=O)CO[C@@H](Cn3ccc(N)nc3=O)CO2)cc1)NC(=O)[C@@H](N)C(C)C (mixture of isomers)
IC50 (KB): > 100 µM | IC50 ([4]; Cowpox virus, HFF, 72 h): 30 µM | IC50 (Human alphaherpesvirus 1; [7]): 15 µM | IC50 (Human betaherpesvirus 5; [8]): < 0.1 µM | IC50 (Vaccinia virus; [9]): 20 µM

COC(=O)[C@H](Cc1ccc(O[P@]2(=O)CO[C@@H](Cn3cnc4c(N)ncnc43)CO2)cc1)NC(=O)[C@@H](N)C(C)C
half-life [1]: 1.58 h | half-life [2]: < 0.5 h | half-life [3]: 0.25 h

COC(=O)[C@H](N)Cc1ccc(OP2(=O)CO[C@@H](Cn3ccc(N)nc3=O)CO2)cc1 (mixture of isomers)
IC50 (HFF; Homo sapiens, HFF, 48 h): > 100 µM | IC50 (KB): > 100 µM | IC50 ([4]; Cowpox virus, HFF, 72 h): 35 µM | IC50 (Human alphaherpesvirus 1; [7]): 35 µM | IC50 (Human betaherpesvirus 5; [8]): 0.2 µM | IC50 (Vaccinia virus; [9]): 25 µM

COC(=O)[C@@H](N)Cc1ccc(O[P@]2(=O)CO[C@@H](Cn3ccc(N)nc3=O)CO2)cc1
half-life [1]: 0.933 h | half-life [2]: < 0.5 h | half-life [3]: 0.317 h

CC(C)OC(=O)[C@@H](N)Cc1ccc(OP2(=O)CO[C@@H](Cn3ccc(N)nc3=O)CO2)cc1 (mixture of isomers; form 2)
IC50 ([4]; hff): 10 µM | IC50 (Human alphaherpesvirus 1; hff): 3 µM | IC50 (Human betaherpesvirus 5; hff): 0.22 µM | IC50 (Vaccinia virus; hff): 8 µM

C/C(=N\NC(N)=S)c1ccccn1
IC50 (KB): 3 µM

COC(=O)[C@H](N)Cc1ccc(O[P@]2(=O)CO[C@@H](Cn3ccc(N)nc3=O)CO2)cc1
half-life [1]: 1.52 h | half-life [2]: 1.2 h | half-life [3]: 0.35 h

COC(=O)[C@@H](N)Cc1ccc(OP2(=O)CO[C@@H](Cn3ccc(N)nc3=O)CO2)cc1 (mixture of isomers)
IC50 (HFF; Homo sapiens, HFF, 48 h): > 100 µM | IC50 (KB): > 100 µM | IC50 ([4]; Cowpox virus, HFF, 72 h): 50 µM | IC50 (Human alphaherpesvirus 1; [7]): 25 µM | IC50 (Human betaherpesvirus 5; [8]): 0.23 µM | IC50 (Vaccinia virus; [9]): 4 µM

CC(C)(C)NC(=O)[C@H](N)Cc1ccc(O[P@]2(=O)CO[C@@H](Cn3ccc(N)nc3=O)CO2)cc1
half-life [1]: 3.5 h | half-life [2]: 3.85 h | half-life [3]: 1 h

Nc1ncnc2c1ncn2C[C@H]1COP(=O)(O)CO1
IC50 (HFF; Homo sapiens, HFF, 48 h): 100 µM | IC50 (KB): > 100 µM | IC50 ([4]; Cowpox virus, HFF, 72 h): 0.6 µM | IC50 (Human alphaherpesvirus 1; [7]): 30 µM | IC50 (Human betaherpesvirus 5; [8]): 1.3 µM | IC50 (Vaccinia virus; [9]): 1 µM

CC(C)CNC(=O)[C@@H](N)Cc1ccc(O[P@]2(=O)CO[C@@H](Cn3cnc4c(N)ncnc43)CO2)cc1
half-life [1]: 2.03 h | half-life [2]: 1.9 h | half-life [3]: 0.433 h

COC(=O)[C@H](Cc1ccc(OP2(=O)CO[C@@H](Cn3cnc4c(N)ncnc43)CO2)cc1)NC(=O)[C@@H](N)C(C)C (mixture of isomers)
IC50 (HFF; Homo sapiens, HFF, 48 h): > 100 µM | IC50 (KB): > 100 µM | IC50 ([4]; Cowpox virus, HFF, 72 h): 8 µM | IC50 (Human alphaherpesvirus 1; [7]): 35 µM | IC50 (Human betaherpesvirus 5; [8]): 0.3 µM | IC50 (Vaccinia virus; [9]): 4 µM

COC(=O)[C@H](N)Cc1ccc(O[P@@]2(=O)CO[C@@H](Cn3ccc(N)nc3=O)CO2)cc1
half-life [1]: 6.42 h | half-life [2]: 3.5 h | half-life [3]: 2.1 h
